Assay results as given in ChEMBL document CHEMBL5303300, “EUbOPEN Chemogenomics Library - Multiplex” (2023).
“And” between values parts separate entries of the source, which are not always exact repeats. Identical values can stand only once.

Tests used:
[1] = tested on: Fibroblast; experiment: Multiplex assay against human fibroblast; type: toxicity, cell-based; conditions: number of replicates 2
Method in brief: (§1)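 With compound added, live cells were imaged on a CQ1 microscope at 37°C and 5% CO2; staining with Hoechst33342, BioTracker Green Microtubule Cytoskeleton Dye, MitoTracker Red and Annexin V Alexa Fluor 680 had been done at seeding. The CellPathfinder machine-learning gating scheme split cells into Hoechst high-intensity objects or normal cells, normal cells into healthy, pyknosed or fragmented nuclei, and pyknosed cells into mitotic or apoptotic. The tubulin, mitochondrial-mass and membrane-permeability phenotypes are per cents of healthy-nucleus cells.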

[2] = tested on: HEK-293T; experiment: Multiplex assay against HEK293T; type: toxicity, cell-based; conditions: human, number of replicates 2; method in brief: as §1
[3] = 12 h, 1 µM, compound concentration 1 uM
[4] = 12 h, 10 µM, compound concentration 10 uM
[5] = 24 h, 1 µM, compound concentration 1 uM
[6] = 24 h, 10 µM, compound concentration 10 uM
[7] = 48 h, 1 µM, compound concentration 1 uM
[8] = 48 h, 10 µM, compound concentration 10 uM

## CN(C)C/C=C/C(=O)Nc1cccc(S(=O)(=O)N2CCC(NC(=O)c3n[nH]cc3NC(=O)c3c(Cl)cc(Cl)cc3Cl)CC2)c1
[1]; [3]
  Population Apoptotic (%): 51% and 32%
  Population Fragmented Nuclei (%): 12% and 7%
  Population Healthy Nuclei (%): 59% and 65%
  Population Hoechst High Intensity Objects (%): 0% and 1%
  Population Membrane Permeable-Phenotype (%): 11% and 14%
  Population Mitochondria Different-Phenotype (%): 1% and 5%
  Population Mitotic Cells (%): 48% and 67%
  Population Normal (%): 100% and 98%
  Population Pyknosed Nuclei (%): 28% and 26%
  Population Tubulin-Different-Phenotype (%): 45% and 40%
  Total Cell Count: 158 and 185
[1]; [4]
  Population Apoptotic (%): 47% and 44%
  Population Fragmented Nuclei (%): 28% and 26%
  Population Healthy Nuclei (%): 36% and 40%
  Population Hoechst High Intensity Objects (%): 0%
  Population Membrane Permeable-Phenotype (%): 18% and 10%
  Population Mitochondria Different-Phenotype (%): 4% and 5%
  Population Mitotic Cells (%): 52% and 55%
  Population Normal (%): 100%
  Population Pyknosed Nuclei (%): 34% and 32%
  Population Tubulin-Different-Phenotype (%): 82% and 72%
  Total Cell Count: 243 and 248
[1]; [5]
  Population Apoptotic (%): 74% and 57%
  Population Fragmented Nuclei (%): 12% and 11%
  Population Healthy Nuclei (%): 62% and 63%
  Population Hoechst High Intensity Objects (%): 0%
  Population Membrane Permeable-Phenotype (%): 12% and 17%
  Population Mitochondria Different-Phenotype (%): 6% and 3%
  Population Mitotic Cells (%): 25% and 42%
  Population Normal (%): 100%
  Population Pyknosed Nuclei (%): 25%
  Population Tubulin-Different-Phenotype (%): 52% and 41%
  Total Cell Count: 140 and 177
[1]; [6]
  Population Apoptotic (%): 73% and 77%
  Population Fragmented Nuclei (%): 19% and 21%
  Population Healthy Nuclei (%): 15% and 20%
  Population Hoechst High Intensity Objects (%): 0%
  Population Membrane Permeable-Phenotype (%): 25% and 12%
  Population Mitochondria Different-Phenotype (%): 25% and 21%
  Population Mitotic Cells (%): 26% and 22%
  Population Normal (%): 99% and 100%
  Population Pyknosed Nuclei (%): 65% and 57%
  Population Tubulin-Different-Phenotype (%): 80% and 74%
  Total Cell Count: 227 and 226
[1]; [7]
  Population Apoptotic (%): 70% and 64%
  Population Fragmented Nuclei (%): 14% and 12%
  Population Healthy Nuclei (%): 44% and 50%
  Population Hoechst High Intensity Objects (%): 0%
  Population Membrane Permeable-Phenotype (%): 18%
  Population Mitotic Cells (%): 29% and 35%
  Population Normal (%): 100%
  Population Pyknosed Nuclei (%): 40% and 37%
  Population Tubulin-Different-Phenotype (%): 39% and 51%
  Total Cell Count: 166 and 150
[1]; [8]
  Population Apoptotic (%): 91% and 94%
  Population Fragmented Nuclei (%): 16% and 12%
  Population Healthy Nuclei (%): 5% and 6%
  Population Hoechst High Intensity Objects (%): 1% and 0%
  Population Membrane Permeable-Phenotype (%): 80% and 66%
  Population Mitochondria Different-Phenotype (%): 10% and 0%
  Population Mitotic Cells (%): 8% and 5%
  Population Normal (%): 98% and 99%
  Population Pyknosed Nuclei (%): 77% and 80%
  Population Tubulin-Different-Phenotype (%): 70% and 66%
  Total Cell Count: 191 and 189
[2]; [3]
  Population Apoptotic (%): 38% and 72%
  Population Fragmented Nuclei (%): 3% and 4%
  Population Healthy Nuclei (%): 89% and 87%
  Population Hoechst High Intensity Objects (%): 10%
  Population Membrane Permeable-Phenotype (%): 2% and 1%
  Population Mitochondria Different-Phenotype (%): 49% and 45%
  Population Mitotic Cells (%): 61% and 28%
  Population Normal (%): 89%
  Population Pyknosed Nuclei (%): 6% and 7%
  Population Tubulin-Different-Phenotype (%): 86% and 90%
  Total Cell Count: 376 and 356
[2]; [4]
  Population Apoptotic (%): 87% and 90%
  Population Fragmented Nuclei (%): 2% and 4%
  Population Healthy Nuclei (%): 84% and 79%
  Population Hoechst High Intensity Objects (%): 16% and 14%
  Population Membrane Permeable-Phenotype (%): 5% and 1%
  Population Mitochondria Different-Phenotype (%): 87% and 88%
  Population Mitotic Cells (%): 12% and 9%
  Population Normal (%): 83% and 85%
  Population Pyknosed Nuclei (%): 13% and 16%
  Population Tubulin-Different-Phenotype (%): 96% and 97%
  Total Cell Count: 417 and 374
[2]; [5]
  Population Apoptotic (%): 80%
  Population Fragmented Nuclei (%): 2% and 3%
  Population Healthy Nuclei (%): 90% and 85%
  Population Hoechst High Intensity Objects (%): 13% and 11%
  Population Membrane Permeable-Phenotype (%): 1% and 0%
